Reference: publication PMC6139428 (Molecular Nutrition & Food Research, 2017)
Entries after “also recorded” stand apart in the source; their conditions may differ.

What was measured:
[1] = Nutrikinetics of isoflavone metabolites in serum after oral boiled soybean; type: in vivo, mice (C57BL/6); conditions: for detection in pooled serum samples: pooled serum of sham and OVX groups after BS or CGJ, UPLC–QTOF‐MS; for serum concentration, CGJ‐treated compared with BS‐treated / bioavailability, CGJ‐treated compared to BS‐treated (unfermented soybean): OVX mice; for serum concentration, CGJ‐treated compared with BS‐treated: relative peak area; for AUC(0–24h), CGJ administered versus BS administered: OVX groups; for concentration based on area‐under‐the‐curve analysis: all groups; for bioavailability, CGJ‐treated compared to BS‐treated (unfermented soybean): abstract does not name the group; for AUC, CGJ treatment versus BS treatment: sham group
MC3T3‐E1 cells [2] = test: Alkaline phosphatase; type: cell-based; conditions: for ALP activity: 0.1–0 5 μ M, 6 days differentiation; for osteoblastogenesis: abstract summary
Outline: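 MC3T3‐E1 subclone 4 cells were kept in αMEM without L‐ascorbic acid and seeded at 2 × 10^4 cells/well. Differentiation was induced with 50 μg mL–1 L‐ascorbic acid and 10 mM β‐glycerophosphate plus test compound for 6 days. Cells were PBS‐washed and lysed in 0.2% Triton X‐100, and ALP was read with a pNPP kit. Means ± SD, n = 3, three independent experiments, tested against the control group.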

MC3T3‐E1 cells [3] = test: Mineralization assay; type: cell-based; conditions: 21‐day incubation
Outline: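 MC3T3‐E1 cells were differentiated with test compound and incubated 21 days. Cells were washed, fixed in 4% formalin and stained with 2% Alizarin Red S. Bound stain was solubilized in 10% […] in 10 mM sodium phosphate and absorbance read at 562 nm. Means ± SD, n = 3, three independent experiments, tested against the control group.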

RAW 264.7 cells = test: RANKL‐induced bone resorption activity; type: cell-based; conditions: abstract summary
Outline: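 RAW 264.7 macrophages were grown in DMEM and seeded. Medium was replaced with RANKL‐containing differentiation medium plus test compound, then held 5 days without medium change. Bone resorption activity was measured with a commercial bone resorption assay kit. Means ± SD, n = 3, three independent experiments, tested against the control group.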

Row | Compound | detection in pooled serum samples [1] | ALP activity (MC3T3‐E1 cells [2]) | serum concentration, CGJ‐treated compared with BS‐treated [1] | concentration based on area‐under‐the‐curve analysis [1] | further results
1 | O=c1c(-c2ccc(O)cc2)coc2cc(O[C@@H]3O[C@H](CO)[C@@H](O)[C@H](O)[C@H]3O)cc(O)c12 [Genistin] | not detected | – | – | – | –
2 | O=c1c(-c2ccc(O)cc2)coc2cc(O[C@@H]3O[C@H](CO)[C@@H](O)[C@H](O)[C@H]3O)ccc12 [Daidzin] | not detected | – | – | – | –
3 | O=C(O)/C=C/c1ccc(O)c(O)c1 [Caffeic acid] | – | stimulated ALP activity | higher in BS‐treated | – | mineralization, calcium deposition by ARS staining (MC3T3‐E1 cells [3]): Extensive calcium deposition
4 | O=c1c(-c2ccc(OS(=O)(=O)O)cc2)coc2cc(O)cc(O)c12 [Genistein 4′‐sulfate] | – | stimulated ALP activity | higher concentrations | high concentrations | osteoblastogenesis (MC3T3‐E1 cells [2]): promote osteoblastogenesis; AUC(0–24h), CGJ administered versus BS administered [1]: significantly higher; osteoclast formation (RAW 264.7 cells): inhibit osteoclast formation; mineralization, calcium deposition by ARS staining (MC3T3‐E1 cells [3]): Extensive calcium deposition
5 | Dihydrodaidzein sulfate | – | – | higher concentrations | high concentrations | –
6 | COc1cc2c(=O)c(-c3ccc(O)cc3)coc2cc1O [Glycitein] | detected | – | – | – | –
7 | Methyl caffeic acid | – | – | higher in BS‐treated | – | –
8 | O=C(O)c1ccc(O)cc1 [4‐hydroxybenzoic acid, 4‐Hydroxybenzoic acid] | – | – | higher in BS‐treated | – | –
9 | O=C(O)[C@H]1O[C@@H](Oc2ccc3c(c2)OC[C@H](c2ccc(O)cc2)C3)[C@H](O)[C@@H](O)[C@@H]1O [Equol 7‐glucuronide] | – | stimulated ALP activity | higher concentrations | high concentrations | osteoblastogenesis (MC3T3‐E1 cells [2]): promote osteoblastogenesis; bioavailability, CGJ‐treated compared to BS‐treated (unfermented soybean) [1]: enhances; also recorded: higher bioavailability; osteoclast formation (RAW 264.7 cells): inhibit osteoclast formation; mineralization, calcium deposition by ARS staining (MC3T3‐E1 cells [3]): Extensive calcium deposition
10 | O=c1c(-c2ccc(O)cc2)coc2cc(O)cc(O)c12 [Genistein] | detected | – | higher concentrations; also recorded: significantly higher | high concentrations | AUC(0–24h), CGJ administered versus BS administered [1]: significantly higher; bioavailability, CGJ‐treated compared to BS‐treated (unfermented soybean) [1]: enhances; AUC, CGJ treatment versus BS treatment [1]: significantly higher
11 | COc1ccc(-c2coc3cc(O)ccc3c2=O)cc1 [Formononetin] | – | stimulated ALP activity | higher in BS‐treated | – | –
12 | O=c1c(-c2ccc(O)cc2)coc2cc(O)ccc12 [Daidzein] | – | – | significantly higher | high concentrations | AUC, CGJ treatment versus BS treatment [1]: significantly higher
